Numbered stars: 1 amine (or outer) side, 2 acyl side, 3 side chain; on linkers, the order of the positions; unused ones are H or OH. Square brackets hold non-standard residues; d marks the D form. Peptide text beside a SMILES is read from it. X9 = O=C(Cc1nnc([C@H](Cc2ccccc2)N[*:1])[nH]1)[*:2]; X7 = O=C(c1nnc([C@H](Cc2ccccc2)N[*:1])[nH]1)[*:2]; X3 = O=C(c1nnc([C@H](Cc2ccccc2)N[*:1])o1)[*:2]; X4 = O=C(c1noc([C@H](Cc2ccccc2)N[*:1])n1)[*:2]
How the values were obtained:
[1] = Retention time of the compound.
In short: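 Analytical reversed-phase HPLC on a C-18 column (8 × 100 mm), eluting with CH3CN/H2O/0.1% TFA gradients. The gradient differs by compound: 0-60% at 1 mL/min over 30 min, or 5-65%, 20-60% or 0-60% at 0.5 mL/min over 30 min.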

[2] = biological target: Substance-P receptor (Rattus norvegicus, UniProt P14600); experiment: Affinity for rat Tachykinin receptor 1 determined in displacement screening by using radioligand 3,4-[3H]-(L-Pro e2) SP.
[3] = biological target: T1, Mu-type opioid receptor (Rattus norvegicus, UniProt P33535); experiment: The compound was tested for binding affinity towards rat Opioid receptor mu 1 by displacing [3H]DAMGO.
[4] = biological target: T1, Mu-type opioid receptor; experiment: The compound was tested for binding affinity towards [3H]DAMGO, in rat Opioid receptor mu 1
In short: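 Rat whole-brain (minus cerebellum) membranes from sucrose homogenisation, differential centrifugation and hypotonic lysis, in 50 mM Tris-HCl pH 7.4. […] Incubation 30 min at 25 °C, ended by filtration on PEI-soaked GF-C filters. Triplicates, three experiments, IC50 as mean ± SEM.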

T1 sequence (P33535 whole entry): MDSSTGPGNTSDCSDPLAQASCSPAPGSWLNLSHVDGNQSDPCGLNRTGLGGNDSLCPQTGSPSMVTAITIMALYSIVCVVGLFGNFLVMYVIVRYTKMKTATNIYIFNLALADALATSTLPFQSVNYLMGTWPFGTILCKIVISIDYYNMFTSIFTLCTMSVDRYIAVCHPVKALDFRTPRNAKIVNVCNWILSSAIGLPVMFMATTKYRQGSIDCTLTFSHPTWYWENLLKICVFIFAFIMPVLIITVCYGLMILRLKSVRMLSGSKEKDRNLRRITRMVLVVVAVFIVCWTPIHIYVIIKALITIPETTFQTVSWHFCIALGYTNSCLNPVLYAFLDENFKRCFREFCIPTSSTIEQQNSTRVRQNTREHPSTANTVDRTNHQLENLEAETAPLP
Sequence of Substance-P receptor (P14600 whole entry): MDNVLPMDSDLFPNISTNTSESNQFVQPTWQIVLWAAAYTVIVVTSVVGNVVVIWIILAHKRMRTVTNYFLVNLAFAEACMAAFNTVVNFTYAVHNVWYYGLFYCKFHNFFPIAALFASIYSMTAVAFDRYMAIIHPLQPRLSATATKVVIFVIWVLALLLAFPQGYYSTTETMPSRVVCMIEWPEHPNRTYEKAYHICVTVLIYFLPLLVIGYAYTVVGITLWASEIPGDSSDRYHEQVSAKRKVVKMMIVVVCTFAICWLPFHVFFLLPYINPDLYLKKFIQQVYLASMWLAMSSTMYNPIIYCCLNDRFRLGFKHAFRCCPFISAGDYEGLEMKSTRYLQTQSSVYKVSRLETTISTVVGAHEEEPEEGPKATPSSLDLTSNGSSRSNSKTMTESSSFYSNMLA

Row | Compound | Retention time [1] | IC50 [2] | other results
1 | C[C@@H](NC(=O)[C@@H](N)Cc1ccc(O)cc1)C(=O)N[C@@H](Cc1ccccc1)c1nnc(CN[C@@H](Cc2ccc(O)cc2)C(=O)N2CCC[C@H]2C(=O)N[C@@H](CO)C(N)=O)o1 | 34 min | – | –
2 | C[C@@H](NC(=O)[C@@H](N)Cc1ccc(O)cc1)C(=O)N[C@@H](Cc1ccccc1)c1n[nH]c(N[C@@H](Cc2ccc(O)cc2)C(=O)N2CCC[C@H]2C(=O)N[C@@H](CO)C(N)=O)n1 | 20.6 min | – | –
3 | CC(C)(C)OC(=O)N[C@@H](Cc1ccccc1)c1nc(CCO)no1 | 30.9 min | – | –
4 | C[C@@H](NC(=O)[C@@H](N)Cc1ccc(O)cc1)C(=O)N[C@@H](Cc1ccccc1)c1nnc(C(=O)N[C@@H](Cc2ccc(O)cc2)C(=O)N2CCC[C@H]2C(=O)N[C@@H](CO)C(N)=O)o1 | – | > 1000 nM | IC50 [3]: 20 nM
5 | C[C@@H](NC(=O)[C@@H](N)Cc1ccc(O)cc1)C(=O)N[C@@H](Cc1ccccc1)c1nc(CN[C@@H](Cc2ccc(O)cc2)C(=O)N2CCC[C@H]2C(=O)N[C@@H](CO)C(N)=O)no1 | 21 min | – | –
6 | CSCC[C@H](NC(=O)[C@H](CC(C)C)NC(=O)Cc1noc([C@H](Cc2ccccc2)NC(=O)[C@H](Cc2ccccc2)NC(=O)[C@H](CCC(N)=O)NC(=O)[C@H](CCC(N)=O)NC(=O)[C@@H]2CCCN2C(=O)[C@H](CCCCN)NC(=O)[C@@H]2CCCN2C(=O)[C@@H](N)CCCN=C(N)N)n1)C(N)=O (stereo in doubt; form 2) | – | 307 nM | –
7 | C[C@@H](NC(=O)[C@@H](N)Cc1ccc(O)cc1)C(=O)N[C@@H](Cc1ccccc1)c1nc(C(=O)N[C@@H](Cc2ccc(O)cc2)C(=O)N2CCC[C@H]2C(=O)N[C@@H](CO)C(N)=O)no1 | – | > 1000 nM | IC50 [3]: 17 nM
8 | C[C@@H](NC(=O)[C@@H](N)Cc1ccc(O)cc1)C(=O)N[C@@H](Cc1ccccc1)c1nnc(C(=O)N[C@@H](Cc2ccc(O)cc2)C(=O)N2CCC[C@H]2C(=O)N[C@@H](CO)C(N)=O)[nH]1 | – | > 1000 nM | IC50 [3]: 490 nM
9 | CSCC[C@H](NC(=O)[C@H](CC(C)C)NC(=O)c1nnc([C@H](Cc2ccccc2)NC(=O)[C@H](Cc2ccccc2)NC(=O)[C@H](CCC(N)=O)NC(=O)[C@H](CCC(N)=O)NC(=O)[C@@H]2CCCN2C(=O)[C@H](CCCCN)NC(=O)[C@@H]2CCCN2C(=O)[C@@H](N)CCCNC(=N)N)[nH]1)C(N)=O (H-RPKPQQF[X7]LM-NH2) | – | > 1000 nM | –
10 | C[C@@H](NC(=O)[C@@H](N)Cc1ccc(O)cc1)C(=O)N[C@@H](Cc1ccccc1)c1n[nH]c(CC(=O)N[C@@H](Cc2ccc(O)cc2)C(=O)N2CCC[C@H]2C(=O)N[C@@H](CO)C(N)=O)n1 | – | > 1000 nM | IC50 [3]: 21 nM
11 | CSCC[C@H](NC(=O)[C@H](CC(C)C)NC(=O)Cc1nnc([C@H](Cc2ccccc2)NC(=O)[C@H](Cc2ccccc2)NC(=O)[C@H](CCC(N)=O)NC(=O)[C@H](CCC(N)=O)NC(=O)[C@@H]2CCCN2C(=O)[C@H](CCCCN)NC(=O)[C@@H]2CCCN2C(=O)[C@@H](N)CCCNC(=N)N)[nH]1)C(N)=O (H-RPKPQQF[X9]LM-NH2) | – | > 1000 nM | –
12 | C[C@@H](NC(=O)[C@@H](N)Cc1ccc(O)cc1)C(=O)N[C@@H](Cc1ccccc1)c1nnc(CC(=O)N[C@@H](Cc2ccc(O)cc2)C(=O)N2CCC[C@H]2C(=O)N[C@@H](CO)C(N)=O)o1 | – | > 1000 nM | IC50 [3]: 31 nM
13 | CSCC[C@H](NC(=O)[C@H](CC(C)C)NC(=O)c1noc([C@H](Cc2ccccc2)NC(=O)[C@H](Cc2ccccc2)NC(=O)[C@H](CCC(N)=O)NC(=O)[C@H](CCC(N)=O)NC(=O)[C@@H]2CCCN2C(=O)[C@H](CCCCN)NC(=O)[C@@H]2CCCN2C(=O)[C@@H](N)CCCN=C(N)N)n1)C(N)=O (H-RPKPQQF[X4]LM-NH2) | – | > 1000 nM | –
14 | C[C@@H](NC(=O)[C@@H](N)Cc1ccc(O)cc1)C(=O)N[C@@H](Cc1ccccc1)c1n[nH]c(CN[C@@H](Cc2ccc(O)cc2)C(=O)N2CCC[C@H]2C(=O)N[C@@H](CO)C(N)=O)n1 | 20.2 min | – | –
15 | CSCC[C@H](NC(=O)[C@H](CC(C)C)NC(=O)Cc1noc([C@H](Cc2ccccc2)NC(=O)[C@H](Cc2ccccc2)NC(=O)[C@H](CCC(N)=O)NC(=O)[C@H](CCC(N)=O)NC(=O)[C@@H]2CCCN2C(=O)[C@H](CCCCN)NC(=O)[C@@H]2CCCN2C(=O)[C@@H](N)CCCN=C(N)N)n1)C(N)=O (stereo in doubt; form 1) | – | > 1000 nM | –
16 | C[C@@H](NC(=O)[C@@H](N)Cc1ccc(O)cc1)C(=O)N[C@@H](Cc1ccccc1)c1nc(N[C@@H](Cc2ccc(O)cc2)C(=O)N2CCC[C@H]2C(=O)N[C@@H](CO)C(N)=O)no1 | 22.7 min | – | –
17 | C[C@@H](NC(=O)[C@@H](N)Cc1ccc(O)cc1)C(=O)N[C@@H](Cc1ccccc1)C(=O)NCC(=O)N[C@@H](Cc1ccc(O)cc1)C(=O)N1CCC[C@H]1C(=O)N[C@@H](CO)C(N)=O [DERMORPHIN] | – | > 1000 nM | IC50 [4]: 6.2 nM
18 | C[C@@H](NC(=O)[C@@H](N)Cc1ccc(O)cc1)C(=O)N[C@@H](Cc1ccccc1)c1nc(CC(=O)N[C@@H](Cc2ccc(O)cc2)C(=O)N2CCC[C@H]2C(=O)N[C@@H](CO)C(N)=O)no1 | – | > 1000 nM | IC50 [3]: 12 nM
19 | CSCC[C@H](NC(=O)[C@H](CC(C)C)NC(=O)c1nnc([C@H](Cc2ccccc2)NC(=O)[C@H](Cc2ccccc2)NC(=O)[C@H](CCC(N)=O)NC(=O)[C@H](CCC(N)=O)NC(=O)[C@@H]2CCCN2C(=O)[C@H](CCCCN)NC(=O)[C@@H]2CCCN2C(=O)[C@@H](N)CCCNC(=N)N)o1)C(N)=O (H-RPKPQQF[X3]LM-NH2) | – | > 1000 nM | –
20 | C[C@@H](NC(=O)[C@@H](N)Cc1ccc(O)cc1)C(=O)NCC(=O)N(C)[C@@H](Cc1ccccc1)C(=O)NCCO [DAMGO] | – | > 1000 nM | –
21 | C[C@@H](NC(=O)[C@@H](N)Cc1ccc(O)cc1)C(=O)N[C@@H](Cc1ccccc1)c1nnc(N[C@@H](Cc2ccc(O)cc2)C(=O)N2CCC[C@H]2C(=O)N[C@@H](CO)C(N)=O)o1 | 22 min | – | –
22 | CCOC(=O)Cc1n[nH]c([C@H](Cc2ccccc2)NC(=O)OC(C)(C)C)n1 | 22.1 min | – | –
